bIAP inh – blocks bovine intestinal alkaline phosphatase activity. purified bovine IAP, CDP-star luminescence, 30 min. inhibition, % at 20 µM. 190,000 tested, under 10 active. AID 1019;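 active = over 50% inhibition of intestinal alkaline phosphatase at 20 µM in the single-dose screen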
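System: Purified bovine intestinal alkaline phosphatase (IAP) enzyme | Input: IAP diluted 1/65,000,000 in the well | Also added: CDP-star chemiluminescent phosphatase substrate, 30 µM final | Dosing: 20 µM single dose | Times: Enzyme reaction for 30 min at room temperature | Detection: Luminescence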
mIAP block – mouse IAP inhibition; purified mouse IAP, CDP-Star luminescence, 30 min; inhibition, % at 10 µM; 330,000 compounds, 0.2% hits;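 active = inhibition of at least 40% at 10 µM in the primary screen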;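 note: plate controls were DMSO with enzyme for no effect and no enzyme wells for full effect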
mIAP activ – mouse IAP activation. 330,000 compounds, 0.24% hits. muIAP, CDP-Star luminescence, 30 min; hits give high values; 1 = vehicle-only enzyme signal, 0 = enzyme-free wells. activation factor at 10 µM;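 active = activation factor of at least 2 at 20 µM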
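also added = chemiluminescent substrate CDP-Star | test system = mouse IAP enzyme | signal = chemiluminescence readout | compound = DMSO-dissolved test compounds | incubation = 30 min at room temperature | benchmarks = DMSO wells, no-enzyme wells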
bIAP act – increases bovine intestinal alkaline phosphatase activity; purified bovine IAP, CDP-star luminescence, 30 min; hits give high values; fold of DMSO-control signal, blank-subtracted; activation factor at 20 µM; 200,000 compounds, 0.17% hits;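 active = activation factor of 2 or more at 20 µM, a signal rise over negative controls twice the positive control's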
hIAP inh – human IAP inhibition; P09923; purified IAP, CDP-Star luminescence, 30 min; inhibition, % at 10 µM; 330,000 compounds, 0.12% hits; AID 2544;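 active = inhibition reaching a set limit with compound at 10 µM in the primary screen, cut at about 35% in these data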;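 note: plate controls were DMSO wells with enzyme for no effect and no-enzyme buffer wells for full effect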
Target sequence (P09923 whole entry, looked up): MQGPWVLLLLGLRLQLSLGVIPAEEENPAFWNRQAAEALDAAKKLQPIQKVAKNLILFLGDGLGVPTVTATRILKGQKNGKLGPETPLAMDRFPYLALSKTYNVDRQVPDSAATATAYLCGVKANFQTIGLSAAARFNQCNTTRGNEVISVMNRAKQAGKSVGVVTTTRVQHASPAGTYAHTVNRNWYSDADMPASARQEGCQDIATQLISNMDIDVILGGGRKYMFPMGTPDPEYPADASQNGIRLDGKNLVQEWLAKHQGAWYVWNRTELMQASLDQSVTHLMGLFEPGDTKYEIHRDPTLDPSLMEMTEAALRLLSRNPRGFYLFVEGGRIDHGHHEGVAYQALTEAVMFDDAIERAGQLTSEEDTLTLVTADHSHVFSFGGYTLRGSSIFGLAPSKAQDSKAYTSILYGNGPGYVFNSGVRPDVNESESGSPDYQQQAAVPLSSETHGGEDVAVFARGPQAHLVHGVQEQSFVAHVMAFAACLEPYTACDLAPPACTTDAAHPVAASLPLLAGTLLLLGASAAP
hIAP act – increases human intestinal alkaline phosphatase activity | P09923 | purified human IAP, CDP-Star luminescence, 30 min; hits give high values; 1 = vehicle-only enzyme, 0 = enzyme-free background | activation factor at 10 µM | 330,000 compounds, 0.16% hits | AID 2524;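 active = activation factor of the enzyme at least 2-fold when tested at 20 µM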
* hit, by the source's call; i = inactive; . = no result given. Hits are enriched below; roughly 0.77% of the tested compounds scored in any of these assays.

SMILES	bIAP inh	mIAP block	mIAP activ	bIAP act	hIAP inh	hIAP act
Fc1cccc(/C=N/Nc2ncnc3nc[nH]c23)c1	0	-10	1.1	1	-97	2
CC(=O)NNC(=S)NC(=O)C(c1ccccc1)c1ccccc1	-172	3	0.97	2.7*	1	0.99
CCOC(=O)c1ccc(NC(=O)NCc2ccccc2OC)cc1	-16	-135	2.4*	1.2	-32	1.3
CCOCCCNC(=S)N1C2CCC1CC(NC(=O)Nc1ccc(C(=O)OCC)cc1)C2 (centres undefined)	-38	-120	2.2*	1.4	-38	1.4
CN(C)c1ccc(N=Nc2nc3ccccc3n2C)cc1	.	42*	0.58	.	17	0.83
CC(=O)NNc1ncnc2c1cnn2-c1ccc(C)cc1	-28	18	0.81	1.3	-206	3.1*
Cc1ccc(OCCOC(=O)c2cccc(S(=O)(=O)N3CC(C)OC(C)C3)c2)cc1 (centres undefined)	.	12	0.88	.	7	0.93
O=C(COC(=O)C1C2CC3OC(=O)C1C3C2)Nc1ccc(Br)cc1 (centres undefined)	.	-8	1.1	.	8	0.93
Cc1ccc(S(=O)(=O)n2nc(C)c(C#N)c2N)cc1	24	12	0.88	0.8	-12	1.1
COc1ccc(CN(CC2CCC(C(=O)O)CC2)C(=S)Nc2cccc(C)c2)cc1 (centres undefined)	-140	2	0.97	2.4*	7	0.93
Cc1ccc(S(=O)(=O)N2CCN(C(=O)CCc3c[nH]c4ccccc34)CC2)c(C)c1	.	-4	1	.	10	0.9
O=C(CSc1nnc(CCc2nc3ccccc3[nH]2)n1-c1ccccc1)NCc1ccco1	-151	-7	1.1	2.5*	10	0.9
COc1ccc(O)c(/C=N/n2c(-c3ccco3)csc2=Nc2cccnc2)c1	10	13	0.87	0.9	7	0.93
CCNc1nc(NCC)nc(Oc2ccc(OCc3ccccc3)nn2)n1	10	2	0.98	0.9	8	0.92
Cc1ccc(-n2ncc(C(=O)Nc3cc(Cl)cc(Cl)c3)c2C2CCNCC2)cc1C	i	.	.	6.1*	.	.
CCOC(=O)c1nc(NCc2cccc(OC)c2)c2ccccc2n1	-7	1	0.99	1.1	-10	1.1
Cc1cccc(NCc2nc3ccccc3n2Cc2ccccc2)c1	i	-9	1.1	9.5*	2	0.98
CN(C)Cc1ccccc1Sc1cccc2ccccc12	-127	.	.	2.3*	.	.
CCC(NC(=O)c1cc(COc2ccc(F)cc2Cl)on1)c1ccncc1 (centres undefined)	.	2	0.98	.	-4	1
O=C(Nc1cccc(C(=O)Nc2cccc(Br)c2)c1)c1ccccc1	.	-3	1	.	-4	1
O=C(CCCN1C(=O)/C(=C\c2ccco2)SC1=S)Nc1ccc2ccccc2c1	9	41*	0.59	0.9	1	0.99
O=C(NCCN1CCCCC1)Nc1ccc(Br)cc1	.	-10	1.1	.	14	0.85
Cc1cc(-c2csc(NC(=O)c3ccc(C#N)cc3)n2)c(C)n1Cc1ccco1	10	41*	0.59	0.9	1	0.99
C/C(=N\NC(=O)C1CCCC1)c1ccc(Cl)c(Cl)c1	.	63*	0.37	.	-40	1.4
CC1CCCC(C)N1C(=O)COC(=O)c1ccc(F)c(S(=O)(=O)N2CCOCC2)c1 (centres undefined)	.	-2	1	.	2	0.97
SMILES	bIAP inh	mIAP block	mIAP activ	bIAP act	hIAP inh	hIAP act
NS(=O)(=O)c1ccc(N2N=C(c3ccccc3)CC2c2ccccc2Br)cc1 (centres undefined)	.	-76	1.8	.	.	.
Cc1ccc(N2CCN(C(=O)CCc3nc4ccccc4[nH]3)CC2)c(C)c1	-166	-41	1.4	2.7*	-6	1.1
O=C(N[C@@H](Cc1ccccc1)C(=O)N1CCN(S(=O)(=O)c2ccc(F)cc2)CC1)c1ccco1	.	3	0.97	.	3	0.97
Cc1ccccc1C(=O)NCC(=O)OC(C)C(=O)NC(C)CCc1ccccc1 (centres undefined)	.	-5	1.1	.	-5	1
Cc1ccc(NC(=S)NCC(C)CSc2ccc(Cl)cc2)cc1 (centres undefined)	31	-165	2.7*	0.7	-36	1.4
Cc1ccc(-n2c(C)cc(C3N=C(N)Nc4nc5ccccc5n43)c2C)c(C)c1 (centres undefined)	i	-84	1.8	7*	-18	1.2
O=C(NC(Nc1ccc(F)cc1)(C(F)(F)F)C(F)(F)F)c1cccnc1	-96	-5	1	2*	-5	1
Cc1nnc(NC(=O)Nc2cccc(Cl)c2)s1	6	2	0.98	0.9	-13	1.1
COc1ccc(C(C)NC(=O)C2CCCC2)cc1OC (centres undefined)	.	-4	1	.	-6	1.1
COc1ccc(OCC(O)Cn2c(=N)n(Cc3ccccc3)c3ccccc32)cc1 (centres undefined)	-178	-4	1	2.8*	-9	1.1
Cc1ccc(C)c(OCCC(=O)Nc2cccc(S(=O)(=O)N3CCCCC3)c2)c1	.	-105	2*	.	-2	1
Cc1nn(C(C)C(=O)NC2CCCCCC2)c(=O)c2nn(-c3ccccc3)c(C)c12 (centres undefined)	.	1	0.99	.	-15	1.1
CCc1cccc(NC(=O)C2CCN(S(=O)(=O)c3ccc4c(c3)CC(C)N4C(C)=O)CC2)c1 (centres undefined)	.	-115	2.2*	.	4	0.96
CSc1ccccc1C(=O)C1CCCN(C(=O)c2cncs2)C1 (centres undefined)	.	-1	1	.	-12	1.1
O=C(Nc1ccccc1)Nc1cccc(C(F)(F)F)c1	1	-187	2.9*	1	-15	1.2
Cc1ccc(C)c(N2N=C(C(=O)Nc3cccc(S(=O)(=O)N4CCCCC4)c3)CCC2=O)c1	.	2	0.97	.	3	0.97
CN(Cc1ccccc1)C(=O)c1[nH]cnc1C(=O)Nc1ccc(Cl)cc1	.	3	0.97	.	-46	1.5
O=C(Nc1ccc2ccccc2c1)c1cn(-c2ccccc2)nc1-c1cccs1	-2	-114	2.1*	1	13	0.87
COc1ccc(CCNC(=S)NCc2ccc(Cl)c(Cl)c2)cc1OC	-6	-104	2*	1.1	-17	1.2
CC(C)C[C@@]12C(=O)N(c3cccc(Br)c3)C(=O)N1[C@H](c1ccc(Cl)cc1)[C@@H]1C(=O)N(C3CCCCC3)C(=O)[C@@H]12	.	46*	0.54	.	16	0.84
COC(=O)C1=C(C)NC(=O)NC1c1ccc(OC(=O)c2ccco2)cc1 (centres undefined)	2	2	0.98	1	15	0.85
C[C@@H](C(=O)Nc1ccc(SC(F)F)cc1)N1C(=O)C2CCCCC2C1=O (some centres undefined)	.	-10	1.1	.	11	0.89
Clc1cccc(Cl)c1CSc1nnc(-c2ccncc2)s1	.	2	0.98	.	-106	2.1*
Nc1cc(=O)[nH]c(SCC(=O)Nc2cccc(S(=O)(=O)N3CCCCCC3)c2)n1	.	5	0.95	.	5	0.95

Screening data deposited in PubChem BioAssay by Sanford-Burnham Center for Chemical Genomics.
